Test results from ChEMBL document CHEMBL1140964, “1,8-Naphthyridines VII. New substituted 5-amino[1,2,4]triazolo[4,3-a][1,8]naphthyridine-6-carboxamides and their isosteric analogues, exhibiting notable anti-inflammatory and/or analgesic activities, but no acute gastrolesivity” (Eur J Med Chem, 2008).

Columns and labels:
Rattus norvegicus [1] = experiment: Antiinflammatory activity against carrageenan-induced paw edema in Wistar rat at 100 mg/kg, po dose administered 1 hr before carrageenan challenge assessed after 3 hrs; type: functional
Method in brief: (§1)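 Wistar rats (250–300 g, either sex), fasted overnight, dosed by oral gavage with the compound suspended in 0.5% methylcellulose. Controls received vehicle alone, with 8–10 animals per group. Dosing started at 100 mg/kg and was halved stepwise. Carrageenan (1%, 0.1 mL) was injected subplantar 1 h post-dose. Paw volume was measured by plethysmometer immediately and at 3 h, and % inhibition of swelling was calculated versus controls (Student's t-test).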

Mus musculus [2] = experiment: Sedative activity in Swiss mouse assessed as inhibition of spontaneous locomotor activity at 100 mg/kg, po dose measured for every 5 mins during 60 to 90 mins; type: organism-based; set-up: dose 100 mg/kg, route oral
Method in brief: (§2)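 Fasted Swiss mice (25–35 g, either sex) were given compound orally in 0.5% methylcellulose or vehicle. Each mouse was placed alone in a photobeam-type activity cage, with counts recorded every 5 min for 90 min. Pulses from the final 30 min were scored, with testing run 9:00–13:00. Percent inhibition was calculated versus controls (Student's t-test).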

Mus musculus [3] = experiment: Antinociceptive activity in Swiss mouse assessed as inhibition of acetic acid-induced writhing response at 25 mg/kg, po dose administered 1 hr before acetic acid challenge measured for 30 mins; type: functional
Method in brief: (§3)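 Swiss mice (25–35 g, either sex), fasted overnight, received compound orally in 0.5% methylcellulose or vehicle, with 8–10 per group. Testing started at 100 mg/kg with successive twofold dose reductions. Writhes were counted for 30 min after acetic acid injection. Percent inhibition of the writhing response was calculated versus vehicle controls (Student's t-test).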

Mus musculus [4] = experiment: Antinociceptive activity in Swiss mouse assessed as inhibition of acetic acid-induced writhing response at 100 mg/kg, po dose administered 1 hr before acetic acid challenge measured for 30 mins; type: functional; method in brief: as §3
Mus musculus [5] = experiment: Antinociceptive activity in Swiss mouse assessed as inhibition of acetic acid-induced writhing response at 50 mg/kg, po dose administered 1 hr before acetic acid challenge measured for 30 mins; type: functional; method in brief: as §3
Mus musculus [6] = experiment: Antinociceptive activity in Swiss mouse assessed as inhibition of acetic acid-induced writhing response at 6.25 mg/kg, po dose administered 1 hr before acetic acid challenge measured for 30 mins; type: functional; method in brief: as §3
Rattus norvegicus [7] = experiment: Antiinflammatory activity against carrageenan-induced paw edema in Wistar rat at 25 mg/kg, po dose administered 1 hr before carrageenan challenge assessed after 3 hrs; type: functional; method in brief: as §1
Rattus norvegicus [8] = experiment: Antiinflammatory activity against carrageenan-induced paw edema in Wistar rat at 50 mg/kg, po dose administered 1 hr before carrageenan challenge assessed after 3 hrs; type: functional; method in brief: as §1
Rattus norvegicus [9] = experiment: Antiinflammatory activity against carrageenan-induced paw edema in Wistar rat at 12.5 mg/kg, po dose administered 1 hr before carrageenan challenge assessed after 3 hrs; type: functional; method in brief: as §1
Mus musculus [10] = experiment: Antinociceptive activity in Swiss mouse assessed as inhibition of acetic acid-induced writhing response at 3.12 mg/kg, po dose administered 1 hr before acetic acid challenge measured for 30 mins; type: functional
Mus musculus [11] = experiment: Sedative activity in Swiss mouse assessed as inhibition on spontaneous locomotor activity at 25 mg/kg, po measured for every 5 mins during 60 to 90 mins; type: functional, organism-based; set-up: dose 25 mg/kg, route oral; method in brief: as §2
Mus musculus [12] = experiment: Sedative activity in Swiss mouse assessed as inhibition on spontaneous locomotor activity at 6.25 mg/kg, po measured for every 5 mins during 60 to 90 mins; type: ADME, organism-based; set-up: dose 6.25 mg/kg, route oral; method in brief: as §2
Rattus norvegicus [13] = experiment: Antiinflammatory activity against carrageenan-induced paw edema in Wistar rat at 6.25 mg/kg, po dose administered 1 hr before carrageenan challenge assessed after 3 hrs; type: functional; method in brief: as §1
Mus musculus [14] = experiment: Sedative activity in Swiss mouse assessed as inhibition on spontaneous locomotor activity at 12.5 mg/kg, po dose measured for every 5 mins during 60 to 90 mins; type: ADME, organism-based; set-up: dose 12.5 mg/kg, route oral; method in brief: as §2
Mus musculus [15] = experiment: Antinociceptive activity in Swiss mouse assessed as inhibition of acetic acid-induced writhing response at 12.5 mg/kg, po dose administered 1 hr before acetic acid challenge measured for 30 mins; type: functional; method in brief: as §3
Rattus norvegicus [16] = experiment: Antiinflammatory activity against carrageenan-induced paw edema in Wistar rat at 3.12 mg/kg, po dose administered 1 hr before carrageenan challenge assessed after 3 hrs; type: functional
Rattus norvegicus [17] = experiment: Acute gastrolesivity in Wistar rat assessed as appearance of gastric lesions at 200 mg/kg, po after 5 hrs; type: toxicity, organism-based, Stomach; set-up: dose 200 mg/kg, route oral; details: in vivo
Method in brief: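 Wistar rats (250–300 g, either sex), fasted overnight, given the compound orally at 200 mg kg-1 as a suspension in 0.5% methylcellulose by gavage (1 mL/100 g); 8 rats per compound. Stomachs were fixed in 2% formalin, opened along the greater curvature, and examined under a stereomicroscope by a blinded observer. The result is the number of rats with gastric damage over the number treated.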

Mus musculus [18] = experiment: Antinociceptive activity in Swiss mouse assessed as inhibition of acetic acid-induced writhing response at 200 mg/kg, po dose administered 1 hr before acetic acid challenge measured for 30 mins; type: functional
Rattus norvegicus [19] = experiment: Antiinflammatory activity against carrageenan-induced paw edema in Wistar rat at 200 mg/kg, po dose administered 1 hr before carrageenan challenge assessed after 3 hrs; type: functional

Row | Compound | inhibition in vivo at 100 mg/kg (Rattus norvegicus [1]) [%] | inhibition at 100 mg/kg (Mus musculus [2]) [%] | inhibition in vivo at 25 mg/kg (Mus musculus [3]) [%] | inhibition in vivo at 100 mg/kg (Mus musculus [4]) [%] | inhibition in vivo at 50 mg/kg (Mus musculus [5]) [%] | inhibition in vivo at 50 mg/kg (Rattus norvegicus [8]) [%] | also measured
1 | CCN(CC)C(=O)c1c(N2CCN(C)CC2)c2cccnc2n2c(-c3ccccc3)nnc12 | 0 | 72 | 15 | 100 | 62 | – | –
2 | CCC(CC)Nc1c(C(=O)N(CC)CC)c2nnc(C(C)C)n2c2ncccc12 | 50 | 97 | 58 | 91 | 75 | 47 | inhibition in vivo at 6.25 mg/kg (Mus musculus [6]): 36%; inhibition in vivo at 25 mg/kg (Rattus norvegicus [7]): 47%; inhibition in vivo at 12.5 mg/kg (Rattus norvegicus [9]): 45%; inhibition in vivo at 3.12 mg/kg (Mus musculus [10]): 18%; inhibition at 25 mg/kg (Mus musculus [11]): 70%; inhibition at 6.25 mg/kg (Mus musculus [12]): 81%; inhibition in vivo at 6.25 mg/kg (Rattus norvegicus [13]): 11%; inhibition at 12.5 mg/kg (Mus musculus [14]): 92%; inhibition in vivo at 12.5 mg/kg (Mus musculus [15]): 49%
3 | CCNc1c(C(=O)N(CC)CC)c2nnc(C(C)C)n2c2ccccc12 | 42 | 39 | 12 | 91 | 43 | 43 | inhibition in vivo at 25 mg/kg (Rattus norvegicus [7]): 24%; inhibition in vivo at 12.5 mg/kg (Rattus norvegicus [9]): 6%
4 | CC(C)CNc1c(C(=O)N2CCCC2)c2nnc(C(C)C)n2c2ncccc12 | 0 | 5 | 29 | 60 | 64 | – | –
5 | CCOC(=O)N1CCN(c2c(C(=O)N(CC)CC)c3nnc(C(C)C)n3c3ncccc23)CC1 | 0 | 83 | 53 | 100 | 75 | – | inhibition at 25 mg/kg (Mus musculus [11]): 96%; inhibition in vivo at 12.5 mg/kg (Mus musculus [15]): 29%
6 | CCN(CC)C(=O)c1c(OC2CCN(C)CC2)c2cccnc2n2cnnc12 | 0 | 55 | – | 45 | 20 | – | –
7 | CCN(CC)C(=O)c1c(OCC(C)C)c2cccnc2n2c(C(C)C)nnc12 | 0 | – | – | 26 | – | – | –
8 | CCN(CC)C(=O)c1c(N2CCN(C)CC2)c2cccnc2n2cnnc12 | 0 | – | – | 14 | – | – | –
9 | CCN(CC)C(=O)c1c(N2CCN(C)CC2)c2ccccc2n2cnnc12 | 0 | 0 | 28 | 55 | 58 | – | –
10 | CCN(CC)C(=O)c1c(OC(C)C)c2cccnc2n2c(C(C)C)nnc12 | 24 | – | – | 11 | – | 0 | –
11 | CCN(CC)C(=O)c1c(NC(C)C)c2cccnc2n2c(C(C)C)nnc12 | 81 | 98 | 33 | 83 | 54 | 75 | inhibition in vivo at 25 mg/kg (Rattus norvegicus [7]): 75%; inhibition in vivo at 12.5 mg/kg (Rattus norvegicus [9]): 68%; inhibition at 25 mg/kg (Mus musculus [11]): 26%; inhibition in vivo at 6.25 mg/kg (Rattus norvegicus [13]): 15%; inhibition at 12.5 mg/kg (Mus musculus [14]): 0%; inhibition in vivo at 12.5 mg/kg (Mus musculus [15]): 0%
12 | CCN(CC)C(=O)c1c(N2CCN(C)CC2)c2ccccc2n2c(C(C)C)nnc12 | 34 | 54 | 77 | 100 | 100 | 0 | inhibition at 25 mg/kg (Mus musculus [11]): 21%; inhibition in vivo at 12.5 mg/kg (Mus musculus [15]): 14%
13 | CCc1nnc2c(C(=O)N(CC)CC)c(NCCC(C)C)c3cccnc3n12 | 41 | 95 | 15 | 98 | 75 | 41 | inhibition in vivo at 25 mg/kg (Rattus norvegicus [7]): 43%; inhibition in vivo at 12.5 mg/kg (Rattus norvegicus [9]): 29%; inhibition in vivo at 6.25 mg/kg (Rattus norvegicus [13]): 0%
14 | CCN(CC)C(=O)c1c(NN2CCN(C)CC2)c2cccnc2n2c(C(C)C)nnc12 | 0 | – | – | 17 | – | – | –
15 | CCN(CC)C(=O)c1c(N(C)CC)c2cccnc2n2c(C(C)C)nnc12 | 71 | 53 | 17 | 81 | 59 | 67 | inhibition in vivo at 25 mg/kg (Rattus norvegicus [7]): 65%; inhibition in vivo at 3.12 mg/kg (Rattus norvegicus [16]): 0%; inhibition in vivo at 12.5 mg/kg (Rattus norvegicus [9]): 51%; inhibition in vivo at 6.25 mg/kg (Rattus norvegicus [13]): 42%
16 | CCNC(=O)c1c(N2CCN(C)CC2)c2cccnc2n2c(C(C)C)nnc12 | 0 | 80 | – | 79 | 24 | – | –
17 | CCN(CC)C(=O)c1c(NCC(C)C)c2ccccc2n2c(C(C)C)nnc12 | 0 | 14 | – | 88 | 29 | – | –
18 | CCN(CC)C(=O)c1c(NCC(OC)OC)c2cccnc2n2c(C(C)C)nnc12 | 0 | 0 | – | 47 | 8 | – | –
19 | CC(C)c1nnc2c(C(=O)N3CCCC3)c(N3CCN(C)CC3)c3cccnc3n12 | 0 | – | – | 100 | – | – | –
20 | CCCCOc1c(C(=O)N(CC)CC)c2nnc(C(C)C)n2c2ncccc12 | 3 | 76 | – | 40 | 14 | – | –
21 | CCN(CC)C(=O)c1c(NCC(C)C)c2cccnc2n2c(C(C)C)nnc12 | 70 | 15 | – | 100 | 33 | 66 | Activity (Rattus norvegicus [17]): Non-toxic; inhibition in vivo at 25 mg/kg (Rattus norvegicus [7]): 61%; inhibition in vivo at 3.12 mg/kg (Rattus norvegicus [16]): 18%; inhibition in vivo at 12.5 mg/kg (Rattus norvegicus [9]): 50%; inhibition in vivo at 200 mg/kg (Mus musculus [18]): 100%; inhibition in vivo at 6.25 mg/kg (Rattus norvegicus [13]): 27%; inhibition in vivo at 200 mg/kg (Rattus norvegicus [19]): 74%
22 | CCN(CC)C(=O)c1c(OC2CCN(C)CC2)c2cccnc2n2c(C(C)C)nnc12 | 18 | 65 | – | 87 | 35 | – | –
23 | CCNc1c(C(=O)N(CC)CC)c2nnc(C(C)C)n2c2ncccc12 | 63 | 13 | – | 100 | 20 | 63 | Activity (Rattus norvegicus [17]): Non-toxic; inhibition in vivo at 25 mg/kg (Rattus norvegicus [7]): 61%; inhibition in vivo at 3.12 mg/kg (Rattus norvegicus [16]): 9%; inhibition in vivo at 12.5 mg/kg (Rattus norvegicus [9]): 35%; inhibition in vivo at 200 mg/kg (Mus musculus [18]): 100%; inhibition in vivo at 6.25 mg/kg (Rattus norvegicus [13]): 33%; inhibition in vivo at 200 mg/kg (Rattus norvegicus [19]): 65%
24 | CCOc1c(C(=O)N(CC)CC)c2nnc(C(C)C)n2c2ncccc12 | 10 | – | – | 22 | – | – | –
